A word on the pIC50: it is −log10 of the IC50, conventionally taken in molar units.

pIC50: −log10 of the molar value. Active and inactive are the calls of the source. No cut-off for these calls is given here.

For assay [1], the system named is MGC-803. Nature of the assay: Induction of apoptosis in human MGC-803 cells assessed as viable cells at 5 uM incubated for 48 hrs by Annexin V-FITC/PI staining based flow cytometric analysis (reference value: 96.7 %). In kind it is functional. Particulars: read-out: Activity. For orientation: Flow cytometry measures light scatter and fluorescence of single cells or particles in a stream.

The test system of assay [2] is MGC-803. Nature of the assay: Induction of apoptosis in human MGC-803 cells assessed as early apoptotic cells at 5 uM incubated for 24 hrs by Annexin V-FITC/PI staining based flow cytometric analysis (reference value: 3.9 %). In kind it is functional.
Assay [3] concerns MGC-803. The assay is described as follows: Antiproliferative activity against human MGC-803 cells assessed as inhibition of cell growth incubated for 72 hrs by MTT assay. In kind it is functional, cell-based. The settings on record: MGC-803, 72 h. Summed up:
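Antiproliferative screen in gastric cancer lines MGC-803, HGC-27 and BGC-823 by MTT assay; IC50 reported as mean ± SD.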

Assay [4] in a line: Activation of MAPK pathway in human MGC-803 cells assessed as change in Erk5 total expression at 5 to 10 uM incubated for 24 hrs by Western blot analysis. Particulars: dose 5-10 µM. It is filed as cell-based. In general terms: Immunoblotting shows a protein as a band on a membrane.
Assay [5] concerns MGC-803. The assay is described as follows: Cell cycle arrest in human MGC-803 cells assessed as S phase cells at 7.5 uM incubated for 24 hrs by RNase/PI staining based flow cytometric analysis (reference value: 27.1%). It is filed as functional.
Assay [6] concerns MGC-803. Nature of the assay: Induction of mitochondrial dysfunction in human MGC-803 cells assessed as downregulation of procaspase-9 expression at 5 to 10 uM incubated for 24 hrs by Western blot analysis. It is filed as functional, cell-based. The settings on record: dose 5-10 µM. The essentials: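 Western blot of caspase 9, 3, 7, PARP and γH2A.X in MGC-803 lysates after 24 h exposure to 5, 7.5 or 10 μM; band quantitation; mean ± SD from three independent experiments.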

For `Cc1cc(N2CC[C@@H](C)[C@@H](N(C)c3ncnc4[nH]ccc34)C2)n2nc(SCc3ccc(C(F)(F)F)cc3)nc2n1`, the viability at 5 µM in the assay with MGC-803 [1] was determined as 73.4%. The Activity in the assay on MGC-803 [2] came to 5.5%; in the assay on MGC-803 [5], 29.36%. Further, the pIC50 with MGC-803 [3] is 5.57. Moreover, the result in assay [4] was inactive. Also, the result with MGC-803 [6] was Active.

(Values after ChEMBL document CHEMBL5244249, “Discovery of tofacitinib derivatives as orally active antitumor agents based on the scaffold hybridization strategy” (Eur J Med Chem, 2020).)
